What was measured:
[1] = system: THP-1 cells expressing FKBP–caspase-4; test: B/B-induced FKBP–caspase-4 pyroptosis, LDH release; type: cell-based, human; conditions: FKBP–caspase-4 THP-1 cells, 50 nM B/B, 10 µM compound
How it was run: (§1)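 Unprimed THP-1 cells stably expressing FKBP–caspase-4 or FKBP–caspase-11 were seeded in Opti-MEM with 0.1% FBS. Cells were dimerised with 50 nM B/B, with or without 10 µM test compound, for the indicated times. LDH in the medium was measured by CytoTox 96 and expressed as a percentage of maximal release by 0.1% Triton X-100.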

[2] = system: THP-1 cells expressing FKBP–caspase-11; test: B/B-induced FKBP–caspase-11 pyroptosis, LDH release; type: cell-based, human; conditions: FKBP–caspase-11 THP-1 cells, 50 nM B/B, 10 µM compound
How it was run: as §1

[3] = system: LPS-primed human THP-1 monocytic cells; test: Nigericin-induced pyroptosis, LDH release; type: cell-based; conditions: LPS-primed THP-1 cells, 25 µM compound
How it was run: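 THP-1 cells in Opti-MEM with 0.1% FBS were primed for 4 h with 1 µg/ml ultrapure LPS (E. coli O111:B4). They were then stimulated for 2 h with 5 µM nigericin, with or without 25 µM test compound. LDH release was measured by CytoTox 96 and given as a percentage of maximal release by 0.1% Triton X-100.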

Row | SMILES | cell death induced by caspase-4, in words [1] | cell death induced by caspase-11, in words [2] | nigericin-induced cell lysis (LDH release), in words [3]
1 | C[C@H](NC(=O)C(=O)Nc1ccccc1C(C)(C)C)C(=O)N[C@@H](CC(=O)O)C(=O)COc1c(F)c(F)cc(F)c1F [Emricasan, N-[2-(1,1-dimethylethyl)phenyl]-2-oxoglycyl-N-[(1S)-1-(carboxymethyl)-2-oxo-3-(2,3,5,6-tetrafluorophenoxy)propyl]-L-alaninamide] | inhibited | inhibited | inhibited
2 | CC(C)(O)c1coc(S(=O)(=O)NC(=O)Nc2c3c(cc4c2CCC4)CCC3)c1 [MCC950] |  |  | inhibited
